ChEMBL document CHEMBL3243954 (J Med Chem, 1979)

What was measured:
Mus musculus [1] = assay: Muscle relaxant activity in iv dosed mouse after 60 mins by rotarod test; type: ADME, organism-based; conditions: in vivo, 1 h
[2] = Drug metabolism in mouse liver microsomes assessed as rate of esterase-mediated compound hydrolysis measured per mg of protein by pH stat based titrimetric analysis; type: ADME
Mus musculus [3] = assay: Antimetrazol activity in iv dosed mouse assessed as inhibition of metrazol-induced tonic-extensor seizures administered 60 mins prior to metrazol challenge; type: functional
Method in brief: (§1)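 Mice dosed iv with the ester in aqueous solution containing under 10% chremofor. Metrazol 125 mg/kg sc was given 30 or 60 min after the ester. ED50 is the dose preventing tonic-extensor seizures in 50% of mice, derived by probit analysis.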

Mus musculus [4] = species on record: Mus musculus; assay: Ratio of ED50 for muscle relaxant activity in mouse to ED50 for antimetrazol activity in mouse measured after 30 mins
Mus musculus [5] = assay: Muscle relaxant activity in iv dosed mouse after 30 mins by rotarod test; type: ADME, organism-based; conditions: in vivo, 0.5 h
Mus musculus [6] = assay: Antimetrazol activity in iv dosed mouse assessed as inhibition of metrazol-induced tonic-extensor seizures administered 30 mins prior to metrazol challenge; type: functional; method in brief: as §1
Mus musculus [7] = species on record: Mus musculus; assay: Ratio of ED50 for muscle relaxant activity in mouse to ED50 for antimetrazol activity in mouse measured after 60 mins
esterase = assay: (§2) Drug metabolism in mouse liver microsomes assessed as rate of esterase-mediated compound hydrolysis by pH stat based titrimetric analysis; type: ADME; conditions: liver microsomes
[8] = as §2; type: ADME; conditions: microsomes
Brain [9] = assay: Drug uptake albino mouse brain at 5 mg equivalent of oxazepam/kg, iv after 40 mins measured per gm of tissue by thin-layer chromatography; type: ADME, organism-based; conditions: in vivo
Liver [10] = assay: Drug metabolism in albino mouse liver assessed as total metabolite concentration at 5 mg equivalent of oxazepam/kg, iv after 3 mins by thin layer chromatography; type: ADME, organism-based; conditions: in vivo, 0.05 h
Method in brief: (§3)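 Liver was dried and its total radioactivity, the sum of metabolites, was measured on a carbon-tritium analyzer. Values are means of four mice (±SE).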

Liver [11] = assay: Drug metabolism in albino mouse liver assessed as total metabolite concentration at 5 mg equivalent of oxazepam/kg, iv after 1 min by thin layer chromatography; type: ADME, organism-based; conditions: in vivo; method in brief: as §3
Brain [12] = assay: Drug uptake albino mouse brain at 5 mg equivalent of oxazepam/kg, iv after 3 mins measured per gm of tissue by thin-layer chromatography; type: ADME, organism-based; conditions: in vivo, 0.05 h
Brain [13] = assay: Drug uptake albino mouse brain at 5 mg equivalent of oxazepam/kg, iv after 10 mins measured per gm of tissue by thin-layer chromatography; type: ADME, organism-based; conditions: in vivo
Brain [14] = assay: Drug uptake albino mouse brain at 5 mg equivalent of oxazepam/kg, iv after 20 mins measured per gm of tissue by thin-layer chromatography; type: ADME, organism-based; conditions: in vivo
Liver [15] = assay: Drug metabolism in albino mouse liver assessed as total metabolite concentration at 5 mg equivalent of oxazepam/kg, iv after 10 mins by thin layer chromatography; type: ADME, organism-based; conditions: in vivo; method in brief: as §3
Brain [16] = assay: Drug uptake albino mouse brain at 5 mg equivalent of oxazepam/kg, iv after 1 min measured per gm of tissue by thin-layer chromatography; type: ADME, organism-based; conditions: in vivo
[17] = Retardation factor, Rm of the compound by thin-layer chromatography; type: physicochemical
Liver [18] = assay: Drug metabolism in albino mouse liver assessed as total metabolite concentration at 5 mg equivalent of oxazepam/kg, iv after 5 mins by thin layer chromatography; type: ADME, organism-based; conditions: in vivo; method in brief: as §3
Brain [19] = assay: Drug uptake albino mouse brain at 5 mg equivalent of oxazepam/kg, iv after 240 mins measured per gm of tissue by thin-layer chromatography; type: ADME, organism-based; conditions: in vivo, 4 h
Brain [20] = assay: Drug uptake albino mouse brain at 5 mg equivalent of oxazepam/kg, iv after 60 mins measured per gm of tissue by thin-layer chromatography; type: ADME, organism-based; conditions: in vivo, 1 h
Brain [21] = assay: Drug uptake albino mouse brain at 5 mg equivalent of oxazepam/kg, iv after 120 mins measured per gm of tissue by thin-layer chromatography; type: ADME, organism-based; conditions: in vivo, 2 h
Brain [22] = assay: Drug uptake albino mouse brain at 5 mg equivalent of oxazepam/kg, iv after 5 mins measured per gm of tissue by thin-layer chromatography; type: ADME, organism-based; conditions: in vivo
Brain [23] = assay: Drug uptake albino mouse brain at 10 mg equivalent of oxazepam/kg, iv after 60 mins measured per gm of tissue by thin-layer chromatography; type: ADME, organism-based; conditions: in vivo, 1 h
Brain [24] = assay: Drug uptake albino mouse brain at 10 mg equivalent of oxazepam/kg, iv after 3 mins measured per gm of tissue by thin-layer chromatography; type: ADME, organism-based; conditions: in vivo, 0.05 h
Brain [25] = assay: Drug uptake albino mouse brain at 10 mg equivalent of oxazepam/kg, iv after 240 mins measured per gm of tissue by thin-layer chromatography; type: ADME, organism-based; conditions: in vivo, 4 h
Brain [26] = assay: Drug uptake albino mouse brain at 10 mg equivalent of oxazepam/kg, iv after 30 mins measured per gm of tissue by thin-layer chromatography; type: ADME, organism-based; conditions: in vivo, 0.5 h
Brain [27] = assay: Drug uptake albino mouse brain at 10 mg equivalent of oxazepam/kg, iv after 10 mins measured per gm of tissue by thin-layer chromatography; type: ADME, organism-based; conditions: in vivo
Brain [28] = assay: Drug uptake albino mouse brain at 10 mg equivalent of oxazepam/kg, iv after 20 mins measured per gm of tissue by thin-layer chromatography; type: ADME, organism-based; conditions: in vivo
Brain [29] = assay: Drug uptake albino mouse brain at 10 mg equivalent of oxazepam/kg, iv after 120 mins measured per gm of tissue by thin-layer chromatography; type: ADME, organism-based; conditions: in vivo, 2 h
Brain [30] = assay: Drug uptake albino mouse brain at 10 mg equivalent of oxazepam/kg, iv after 5 mins measured per gm of tissue by thin-layer chromatography; type: ADME, organism-based; conditions: in vivo
Brain [31] = assay: Drug uptake albino mouse brain at 10 mg equivalent of oxazepam/kg, iv after 1 min measured per gm of tissue by thin-layer chromatography; type: ADME, organism-based; conditions: in vivo
[32] = Mus musculus, iv, read-out: ED50

Row | SMILES | ED50 (Mus musculus [1]) [mg/kg] | Vmax [2] [nmol/min] | ED50 (Mus musculus [3]; [32]) [mg/kg] | Ratio ED50 (Mus musculus [4]) | ED50 (Mus musculus [5]) [mg/kg] | ED50 (Mus musculus [6]; [32]) [mg/kg] | Ratio ED50 (Mus musculus [7]) | further results
1 | CCCC(=O)OC1N=C(c2ccccc2)c2cc(Cl)ccc2NC1=O (configuration not stated) | 3.28 | 88 | 0.32 | 9.1 | 2.64 | 0.29 | 10.3 | 
2 | O=C(CCc1ccccc1)OC1N=C(c2ccccc2)c2cc(Cl)ccc2NC1=O (configuration not stated) | 3.56 | 7.9 | 0.31 | 5.8 | 2.57 | 0.44 | 11.5 | Km (esterase): 9.7 µM
3 | CC(Cc1ccccc1)C(=O)OC1N=C(c2ccccc2)c2cc(Cl)ccc2NC1=O (racemic) | 4.01 | 2.4 | 0.66 | 7.4 | 3.75 |  | 6.1 | Km [8]: 8.3 µM; ED50 (Mus musculus [6]): 0.51 mg/kg
4 | O=C(CCCc1ccccc1)OC1N=C(c2ccccc2)c2cc(Cl)ccc2N[14C]1=O (configuration not stated) |  |  |  |  |  |  |  | Drug uptake (Brain [9]): 9.5 nmol; Drug metabolism (Liver [10]): 85.9 nmol/g; Drug metabolism (Liver [11]): 80.7 nmol/g; Drug uptake (Brain [12]): 0.9 nmol; Drug uptake (Brain [13]): 2.9 nmol; Drug uptake (Brain [14]): 6.5 nmol; Drug metabolism (Liver [15]): 40.4 nmol/g; Drug uptake (Brain [16]): 0.4 nmol; Rm [17]: 0.65; Drug metabolism (Liver [18]): 82.3 nmol/g; Drug uptake (Brain [19]): 12.2 nmol; Drug uptake (Brain [20]): 9.6 nmol; Drug uptake (Brain [21]): 15.1 nmol; Drug uptake (Brain [22]): 0.8 nmol
5 | CC(Cc1ccccc1)C(=O)OC1N=C(c2ccccc2)c2cc(Cl)ccc2NC1=O (stereo in doubt; 11) | 3.83 | 7.3 |  | 6.8 | 2.67 |  | 4.7 | ED50 (Mus musculus [3]): 0.82 mg/kg; Km [8]: 25 µM; ED50 (Mus musculus [6]): 0.39 mg/kg
6 | CC(Cc1ccccc1)C(=O)OC1N=C(c2ccccc2)c2cc(Cl)ccc2N[14C]1=O (stereo in doubt; [14C]-11) |  |  |  |  |  |  |  | Drug uptake (Brain [9]): 10.8 nmol; Drug uptake (Brain [12]): 2.1 nmol; Drug uptake (Brain [13]): 5.6 nmol; Drug uptake (Brain [14]): 7.7 nmol; Drug uptake (Brain [19]): 7.2 nmol; Drug uptake (Brain [20]): 12.8 nmol; Drug uptake (Brain [21]): 11.7 nmol; Drug uptake (Brain [22]): 2.6 nmol
7 | CCC(CC)C(=O)OC1N=C(c2ccccc2)c2cc(Cl)ccc2NC1=O (configuration not stated) | 3.42 | 1.4 | 0.33 | 10 | 2.8 | 0.28 | 10.4 | 
8 | CC(Cc1ccccc1)C(=O)OC1N=C(c2ccccc2)c2cc(Cl)ccc2NC1=O (single isomer, unassigned; (-)) | 2.2 | 2.6 |  | 3.5 | 2.86 |  | 2.4 | ED50 (Mus musculus [3]): 0.92 mg/kg; Km [8]: 8.7 µM; ED50 (Mus musculus [6]): 0.81 mg/kg
9 | O=C1Nc2ccc(Cl)cc2C(c2ccccc2)=NC1O (configuration not stated) [OXAZEPAM] |  |  | 0.39 |  |  | 0.18 |  | 
10 | O=C(Cc1ccccc1)OC1N=C(c2ccccc2)c2cc(Cl)ccc2NC1=O (configuration not stated) |  | 12.2 |  |  |  |  |  | Km (esterase): 22.7 µM
11 | CCC(=O)OC1N=C(c2ccccc2)c2cc(Cl)ccc2NC1=O (configuration not stated) | 4.4 | 139 | 0.32 | 34.2 | 4.45 | 0.13 | 13.8 | 
12 | CC(=O)OC1N=C(c2ccccc2)c2cc(Cl)ccc2N[14C]1=O (configuration not stated) |  |  |  |  |  |  |  | Drug uptake (Brain [23]): 46.6 nmol; Drug uptake (Brain [24]): 39.4 nmol; Drug uptake (Brain [25]): 11 nmol; Drug uptake (Brain [26]): 40.3 nmol; Rm [17]: -0.15; Drug uptake (Brain [27]): 59.5 nmol; Drug uptake (Brain [28]): 49.2 nmol; Drug uptake (Brain [29]): 33 nmol; Drug uptake (Brain [30]): 47.5 nmol; Drug uptake (Brain [31]): 29.9 nmol
13 | O=C(CCCc1ccccc1)OC1N=C(c2ccccc2)c2cc(Cl)ccc2NC1=O (configuration not stated) |  | 1.5 |  |  |  |  |  | Km (esterase): 9.5 µM
14 | CC(=O)OC1N=C(c2ccccc2)c2cc(Cl)ccc2NC1=O (configuration not stated) | 1.2 | 323 | 0.33 | 2.6 | 0.97 | 0.38 | 3.6 | 
15 | CC(Cc1ccccc1)C(=O)OC1N=C(c2ccccc2)c2cc(Cl)ccc2N[14C]1=O (single isomer, unassigned; (-)) |  |  |  |  |  |  |  | Drug uptake (Brain [9]): 11.8 nmol; Drug uptake (Brain [12]): 0.8 nmol; Drug uptake (Brain [13]): 4.6 nmol; Drug uptake (Brain [14]): 6.7 nmol; Drug uptake (Brain [19]): 12.2 nmol; Drug uptake (Brain [20]): 14.8 nmol; Drug uptake (Brain [21]): 13.7 nmol; Drug uptake (Brain [22]): 1.6 nmol
16 | CC(Cc1ccccc1)C(=O)OC1N=C(c2ccccc2)c2cc(Cl)ccc2N[14C]1=O (racemic) |  |  |  |  |  |  |  | Drug uptake (Brain [9]): 10 nmol; Drug uptake (Brain [12]): 1.3 nmol; Drug uptake (Brain [13]): 4.7 nmol; Drug uptake (Brain [14]): 5.4 nmol; Rm [17]: 0.64; Drug uptake (Brain [19]): 5.5 nmol; Drug uptake (Brain [20]): 13 nmol; Drug uptake (Brain [21]): 14.2 nmol
17 | COC(=O)CCC(=O)OC1N=C(c2ccccc2)c2cc(Cl)ccc2NC1=O (configuration not stated) |  | 125 |  |  |  |  |  | 
18 | CC(C)C(=O)OC1N=C(c2ccccc2)c2cc(Cl)ccc2NC1=O (configuration not stated) | 2.67 | 131 | 0.33 | 4.8 | 2.45 | 0.51 | 8.1 | 
